Measurements collected from several papers.
Compare with care: the assays were run in different laboratories.
Sample: plasma

CS(=O)(=O)CCNCc1ccc(-c2ccc3ncnc(Nc4ccc(OCc5cccc(F)c5)c(Cl)c4)c3c2)o1 — Cmax (nude mouse; oral; 50 mg/kg; single dose): 6470 ng/mL
CC[C@H](C)[C@@H]1NC(=O)[C@@](C)(NC(=O)[C@H](CCCNC(=N)N)NC(=O)[C@H](CC(C)C)NC(=O)[C@@H](NC(=O)[C@H](CCC(N)=O)NC(=O)[C@H](CC(C)C)NC(C)=O)[C@@H](C)O)CCCC=CCCC[C@@](C)(C(=O)N[C@@H](CC(C)C)C(=O)N[C@@H](Cc2ccc3ccccc3c2)C(N)=O)NC(=O)[C@H](CCCNC(=N)N)NC(=O)[C@H](CCC(N)=O)NC1=O — Cmax (male BALB/c mouse; intravenous; 15 mg/kg): 102 µM
CC(C)(C)c1ccc(O)c(CN(Cc2cc(C(C)(C)C)ccc2O)C2CCC(NC(N)=O)CC2)c1 (centres unmarked) — Cmax (male C57BL/6 mouse; oral; 10 mg/kg; single dose): 1020 ng/mL
CN1CCC[C@H](CN2c3ccccc3Sc3ccccc32)C1.O=C(O)CCC(=O)O — Cmax (mouse; oral; 64 mg/kg; single dose): 1540 ng/mL
Cc1nc(-c2cnc(NC(C)C)n(C)c2=O)ccc1Oc1ccnc(-c2cnn(C)c2)c1 — Cmax (female mouse; oral; 7.5 mg/kg; single dose): 4450 ng/mL
COc1ccc(C(O)COc2ccc(-c3csc(-c4ccc(OCC(O)c5ccc(OC)c(OC)c5)cc4)n3)cc2)cc1OC (centres unmarked) — Cmax (C57BL/6 mouse; oral; 30 mg/kg): 5980 ng/mL
C=CC(=O)N1CC2CC(n3nc(-c4ccc(C(=O)Nc5ccccn5)cc4)c4c(N)ncnc43)CC2C1 (centres unmarked) — Cmax (SCID mouse; oral; 0.2 mg/kg): 10.5 ng/mL
COc1ccc([C@@]23Oc4cc(OC)cc(OC)c4[C@]2(O)[C@H](O)[C@H](C(=O)N(C)C)[C@H]3c2ccccc2)cc1 — Cmax (mouse; intravenous; 5 mg/kg): ~11 µM
